Experimental data taken from ChEMBL document CHEMBL3763019, “Discovery of benzenesulfonamide derivatives as potent PI3K/mTOR dual inhibitors with in vivo efficacies against hepatocellular carcinoma” (Bioorg Med Chem, 2016).

Legend:
[1] = molecular target: T1, Phosphatidylinositol 4,5-bisphosphate 3-kinase catalytic subunit beta isoform (Homo sapiens, UniProt P42338); assay: Inhibition of PI3K-beta (unknown origin) at 10 nM after 40 mins by ADP-Glo luminescent kinase assay
Method in brief: (§1)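 Final enzyme was PI3Kβ 4.8 nM and PI3Kγ 7.6 nM. ADP-Glo reagent stopped the reaction (40 min), then detection reagent was added (60 min) and luminescence read. Percent inhibition was derived from RLU.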
Target sequence in this assay (P42338 whole entry, looked up, canonical isoform): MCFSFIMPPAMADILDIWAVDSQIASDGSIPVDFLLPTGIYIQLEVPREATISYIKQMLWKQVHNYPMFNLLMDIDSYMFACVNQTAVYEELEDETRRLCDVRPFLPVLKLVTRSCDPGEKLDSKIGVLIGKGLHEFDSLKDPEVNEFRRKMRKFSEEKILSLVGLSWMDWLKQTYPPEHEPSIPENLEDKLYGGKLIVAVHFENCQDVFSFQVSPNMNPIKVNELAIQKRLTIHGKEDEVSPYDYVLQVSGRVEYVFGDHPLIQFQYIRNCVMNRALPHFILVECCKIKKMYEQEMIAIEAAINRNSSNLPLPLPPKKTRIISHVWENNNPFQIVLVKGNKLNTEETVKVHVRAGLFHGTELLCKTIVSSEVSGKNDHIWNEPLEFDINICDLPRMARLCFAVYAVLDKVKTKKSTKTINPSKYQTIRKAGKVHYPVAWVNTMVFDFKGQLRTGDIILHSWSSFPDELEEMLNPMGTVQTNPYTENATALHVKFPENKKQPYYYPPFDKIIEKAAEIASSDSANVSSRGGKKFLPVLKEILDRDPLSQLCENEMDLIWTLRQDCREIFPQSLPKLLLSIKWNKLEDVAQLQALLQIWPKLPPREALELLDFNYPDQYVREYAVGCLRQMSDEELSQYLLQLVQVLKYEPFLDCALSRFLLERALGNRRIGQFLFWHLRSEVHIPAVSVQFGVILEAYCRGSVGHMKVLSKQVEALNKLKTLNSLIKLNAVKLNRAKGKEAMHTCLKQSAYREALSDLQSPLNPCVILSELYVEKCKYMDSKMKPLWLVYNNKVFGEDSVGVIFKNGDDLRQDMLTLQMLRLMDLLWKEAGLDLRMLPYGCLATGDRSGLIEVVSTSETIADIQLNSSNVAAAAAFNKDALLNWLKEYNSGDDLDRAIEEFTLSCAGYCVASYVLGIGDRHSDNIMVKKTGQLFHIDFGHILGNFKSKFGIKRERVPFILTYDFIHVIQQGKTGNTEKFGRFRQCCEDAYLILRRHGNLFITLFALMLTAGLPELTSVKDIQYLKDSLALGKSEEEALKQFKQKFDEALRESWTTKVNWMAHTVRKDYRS

[2] = molecular target: T2, Phosphatidylinositol 4,5-bisphosphate 3-kinase catalytic subunit delta isoform (Homo sapiens) (UniProt O00329); assay: Inhibition of PI3K-delta (unknown origin) using PIP2 as substrate at 10 nM incubated for 1 hr by Kinase-Glo luminescent kinase assay
T2 sequence (whole entry): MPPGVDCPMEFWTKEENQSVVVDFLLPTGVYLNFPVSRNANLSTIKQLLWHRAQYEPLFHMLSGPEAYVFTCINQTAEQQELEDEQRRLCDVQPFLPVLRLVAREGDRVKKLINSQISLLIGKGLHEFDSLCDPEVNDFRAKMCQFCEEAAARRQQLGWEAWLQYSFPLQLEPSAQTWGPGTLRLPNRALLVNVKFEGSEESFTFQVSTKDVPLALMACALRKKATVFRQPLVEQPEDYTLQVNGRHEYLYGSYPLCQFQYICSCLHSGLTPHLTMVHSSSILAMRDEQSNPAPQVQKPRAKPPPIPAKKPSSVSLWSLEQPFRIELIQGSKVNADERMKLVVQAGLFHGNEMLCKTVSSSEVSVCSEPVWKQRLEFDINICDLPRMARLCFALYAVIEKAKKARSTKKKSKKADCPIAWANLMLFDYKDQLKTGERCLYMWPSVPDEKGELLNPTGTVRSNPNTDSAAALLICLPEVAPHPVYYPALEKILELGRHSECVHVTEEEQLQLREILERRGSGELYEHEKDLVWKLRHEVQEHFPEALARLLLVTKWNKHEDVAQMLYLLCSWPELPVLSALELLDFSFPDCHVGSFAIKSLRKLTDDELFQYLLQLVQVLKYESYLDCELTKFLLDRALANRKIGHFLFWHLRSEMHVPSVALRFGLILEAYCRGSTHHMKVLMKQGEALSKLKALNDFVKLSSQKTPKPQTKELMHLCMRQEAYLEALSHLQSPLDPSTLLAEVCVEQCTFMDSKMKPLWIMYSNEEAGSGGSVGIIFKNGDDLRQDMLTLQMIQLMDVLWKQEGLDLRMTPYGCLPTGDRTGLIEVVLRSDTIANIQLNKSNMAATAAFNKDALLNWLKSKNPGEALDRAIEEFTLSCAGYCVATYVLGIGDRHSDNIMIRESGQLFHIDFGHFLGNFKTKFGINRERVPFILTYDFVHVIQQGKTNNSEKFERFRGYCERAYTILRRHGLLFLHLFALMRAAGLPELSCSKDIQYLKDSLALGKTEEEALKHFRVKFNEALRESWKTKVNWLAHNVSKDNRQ
Method in brief: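 Final PIP2 was 50 µM and ATP 25 µM; PI3Kδ was 1.65 nM. Reactions ran 1 h at room temperature, then Kinase-Glo was added for 15 min before reading luminescence. Percent inhibition was derived from RLU. Dose-response used ten 3-fold dilutions (top 100 or 500 nM) in duplicate.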

A549 = assay: Cytotoxicity against human A549 cells after 72 hrs by MTT assay; format: functional, cell-based; conditions: A549, 72 h
Method in brief: (§2)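 Log-phase cells at 40,000–50,000 cells/mL in DMEM with 10% FBS and antibiotics were seeded and cultured overnight at 37 °C, 5% CO₂. Compounds were diluted in DMSO/PBS from 10^-4 to 10^-9 M and applied for 72 h. MTT (5 mg/mL stock) was then added for 4 h and absorbance read at 570 nm. IC50 came from nonlinear regression on triplicate wells, averaged.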

[3] = molecular target: T3, Phosphatidylinositol 4,5-bisphosphate 3-kinase catalytic subunit gamma isoform (Homo sapiens, UniProt P48736); assay: Inhibition of PI3K-gamma (unknown origin) at 10 nM after 40 mins by ADP-Glo luminescent kinase assay; method in brief: as §1
Target sequence in this assay (P48736 whole entry, looked up, canonical isoform): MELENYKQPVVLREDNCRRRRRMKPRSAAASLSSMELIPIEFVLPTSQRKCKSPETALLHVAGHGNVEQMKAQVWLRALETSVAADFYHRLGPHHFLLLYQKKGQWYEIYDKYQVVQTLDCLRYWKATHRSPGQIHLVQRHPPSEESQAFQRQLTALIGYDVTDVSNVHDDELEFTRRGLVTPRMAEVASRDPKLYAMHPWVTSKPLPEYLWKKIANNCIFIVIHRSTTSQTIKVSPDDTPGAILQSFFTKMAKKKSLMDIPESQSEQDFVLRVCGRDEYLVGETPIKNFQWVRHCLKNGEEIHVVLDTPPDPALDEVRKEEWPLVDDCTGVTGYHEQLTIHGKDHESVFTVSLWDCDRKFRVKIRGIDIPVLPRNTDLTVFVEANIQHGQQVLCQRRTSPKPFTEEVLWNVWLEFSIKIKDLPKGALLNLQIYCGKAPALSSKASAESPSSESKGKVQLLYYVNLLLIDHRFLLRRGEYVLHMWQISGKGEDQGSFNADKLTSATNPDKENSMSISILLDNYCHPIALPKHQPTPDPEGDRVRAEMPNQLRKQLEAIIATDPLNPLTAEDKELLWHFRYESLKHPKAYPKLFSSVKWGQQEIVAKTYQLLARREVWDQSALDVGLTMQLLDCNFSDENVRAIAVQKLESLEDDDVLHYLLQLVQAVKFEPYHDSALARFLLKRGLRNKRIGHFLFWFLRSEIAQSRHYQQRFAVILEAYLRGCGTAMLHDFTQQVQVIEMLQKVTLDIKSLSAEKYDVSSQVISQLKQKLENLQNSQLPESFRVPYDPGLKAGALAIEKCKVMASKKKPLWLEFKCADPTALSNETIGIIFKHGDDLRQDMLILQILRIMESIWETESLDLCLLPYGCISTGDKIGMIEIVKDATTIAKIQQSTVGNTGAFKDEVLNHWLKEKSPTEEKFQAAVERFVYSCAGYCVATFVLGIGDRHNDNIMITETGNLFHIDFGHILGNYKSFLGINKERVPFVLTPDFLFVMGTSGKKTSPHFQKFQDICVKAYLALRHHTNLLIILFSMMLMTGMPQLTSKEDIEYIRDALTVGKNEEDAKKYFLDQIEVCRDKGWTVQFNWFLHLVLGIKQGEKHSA

[4] = molecular target: Phosphatidylinositol 4,5-bisphosphate 3-kinase catalytic subunit alpha isoform (Homo sapiens, UniProt P42336); assay: Inhibition of PI3K-alpha (unknown origin) using PIP2 as substrate incubated for 1 hr by Kinase-Glo luminescent kinase assay
[5] = Cytotoxicity against human HCT116 cells after 72 hrs by MTT assay; format: functional, cell-based; conditions: HCT-116, 72 h; method in brief: as §2
MDA-MB-231 = assay: Cytotoxicity against human MDA-MB-231 cells after 72 hrs by MTT assay; format: functional, cell-based; conditions: MDA-MB-231, 72 h; method in brief: as §2
[6] = Cytotoxicity against human Bel7404 cells after 72 hrs by MTT assay; format: functional, cell-based; conditions: BEL-7404, 72 h; method in brief: as §2
[7] = Half life in rat liver microsomes; format: ADME
[8] = molecular target: T3, Phosphatidylinositol 4,5-bisphosphate 3-kinase catalytic subunit gamma isoform; assay: Inhibition of PI3K-gamma (unknown origin) after 40 mins by ADP-Glo luminescent kinase assay; method in brief: as §1
Target sequence in this assay (P48736 whole entry, canonical isoform): as the sequence (P48736 whole entry, looked up, canonical isoform) above

[9] = Antitumor activity against human Bel7404 cells xenografted in BALB/c nude mouse assessed as reduction in tumor volume at 50 mg/kg, po qd for 14 consecutive days relative to control; format: functional, BEL-7404; parameters: scale not given: the % may be the effect or the level left
Method in brief: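 Male BALB/c nude mice carried implanted BEL-7404 tumours and were randomized once tumours reached 100–300 mm³ (about 12 days); there were 6 per treated group and 8 controls. Drug in 5% polysorbate 80/water was given orally once daily for 14 days from day 13. Tumour volume (1/2·a·b·b) and body weight were tracked, with sacrifice on day 29. The read-out was relative tumour volume versus vehicle, reported as mean SE.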

[10] = molecular target: T1, Phosphatidylinositol 4,5-bisphosphate 3-kinase catalytic subunit beta isoform; assay: Inhibition of PI3K-beta (unknown origin) after 40 mins by ADP-Glo luminescent kinase assay
Method in brief: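 ADP-Glo reagent stopped the reaction (40 min), then detection reagent was added (60 min) and luminescence read. Percent inhibition was derived from RLU.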
Target sequence in this assay (P42338 whole entry, canonical isoform): as the sequence (P42338 whole entry, looked up, canonical isoform) above

[11] = molecular target: Serine/threonine-protein kinase mTOR (Homo sapiens, UniProt P42345); assay: Inhibition of mTOR kinase (unknown origin) assessed as suppression of ULight-4E-BP1 substrate phosphorylation incubated for 1 hr by lance ultra assay
[12] = molecular target: Phosphatidylinositol 4,5-bisphosphate 3-kinase catalytic subunit delta isoform (Homo sapiens, UniProt O00329); assay: Inhibition of PI3K-delta (unknown origin) using PIP2 as substrate incubated for 1 hr by Kinase-Glo luminescent kinase assay

Phosphatidylinositol 4,5-bisphosphate 3-kinase catalytic subunit alpha isoform, sequence (P42336 whole entry, canonical isoform): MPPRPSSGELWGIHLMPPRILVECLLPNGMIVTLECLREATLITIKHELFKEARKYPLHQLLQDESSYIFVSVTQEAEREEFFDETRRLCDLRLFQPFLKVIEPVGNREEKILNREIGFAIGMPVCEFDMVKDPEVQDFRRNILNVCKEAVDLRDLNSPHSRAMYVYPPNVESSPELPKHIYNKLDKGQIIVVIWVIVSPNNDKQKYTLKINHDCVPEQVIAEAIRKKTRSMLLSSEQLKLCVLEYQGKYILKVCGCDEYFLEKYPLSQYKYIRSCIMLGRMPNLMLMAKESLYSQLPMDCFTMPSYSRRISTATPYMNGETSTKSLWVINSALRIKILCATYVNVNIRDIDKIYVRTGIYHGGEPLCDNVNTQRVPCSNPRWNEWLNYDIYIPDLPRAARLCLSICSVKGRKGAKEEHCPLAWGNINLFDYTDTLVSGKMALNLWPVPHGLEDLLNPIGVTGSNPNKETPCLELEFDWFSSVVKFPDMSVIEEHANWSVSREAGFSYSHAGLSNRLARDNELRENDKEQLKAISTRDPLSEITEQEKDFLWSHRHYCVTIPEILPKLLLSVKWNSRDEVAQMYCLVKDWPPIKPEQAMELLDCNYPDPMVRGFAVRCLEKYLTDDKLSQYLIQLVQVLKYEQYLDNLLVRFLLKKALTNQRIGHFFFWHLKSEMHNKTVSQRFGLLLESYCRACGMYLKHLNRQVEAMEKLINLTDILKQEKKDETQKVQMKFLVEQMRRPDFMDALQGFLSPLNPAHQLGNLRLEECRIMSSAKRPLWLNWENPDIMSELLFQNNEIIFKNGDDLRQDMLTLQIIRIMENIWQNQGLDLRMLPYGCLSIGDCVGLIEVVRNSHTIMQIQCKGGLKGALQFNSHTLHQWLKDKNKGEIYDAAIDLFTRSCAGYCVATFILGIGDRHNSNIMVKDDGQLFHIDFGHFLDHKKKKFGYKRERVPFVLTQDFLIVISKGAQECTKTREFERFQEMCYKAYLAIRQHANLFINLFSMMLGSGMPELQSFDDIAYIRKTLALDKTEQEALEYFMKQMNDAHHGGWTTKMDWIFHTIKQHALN

| SMILES | inhibition [1] [%] | inhibition [2] [%] | IC50 (A549) [µM] | inhibition [3] [%] | IC50 [4] [µM] | IC50 [5] [µM] | IC50 (MDA-MB-231) [µM] | IC50 [6] [µM] | half-life [7] [min] | IC50 [8] [µM] | Activity [9] [%] | IC50 [10] [µM] | IC50 [11] [µM] | IC50 [12] [µM] |
| --- | --- | --- | --- | --- | --- | --- | --- | --- | --- | --- | --- | --- | --- | --- |
| COc1ncc(-c2ccc3nccc(C#CCN4CCC(C)CC4)c3c2)cc1NS(=O)(=O)c1ccc(F)cc1F | 5.8 | 7.7 | 2.9 | 49 | 0.07 | 4.02 | 7.99 | 1.55 | – | – | – | – | – | – |
| COc1ncc(-c2ccc3nccc(C#CCN4CCOCC4)c3c2)cc1NS(=O)(=O)c1ccc(F)cc1F | 70 | 35 | 0.24 | 96 | 0.0021 | 0.51 | 1.99 | 0.04 | 36.9 | – | – | – | – | – |
| COc1ncc(-c2ccc3nccc(-c4ccnnc4)c3c2)cc1NS(=O)(=O)c1ccc(F)cc1F [OMIPALISIB] | – | – | 0.6 | – | – | 0.01 | 0.13 | 0.01 | – | 0.0006 | – | – | – | – |
| COc1ncc(-c2ccc3nccc(C#CCN(C4CCCCC4)C4CCCCC4)c3c2)cc1NS(=O)(=O)c1ccc(F)cc1F | 13 | 3.2 | 12 | 10 | > 0.1 | 11.7 | 27.7 | 6.1 | – | – | – | – | – | – |
| COc1ncc(-c2ccc3nccc(C#CCN4CCCCC4C)c3c2)cc1NS(=O)(=O)c1ccc(F)cc1F (centres undefined) | 11 | 4.6 | 1.35 | 59 | 0.061 | 4.52 | 4.73 | 1.14 | – | – | – | – | – | – |
| COc1ncc(-c2ccc3nccc(C#CCN(C)C)c3c2)cc1NS(=O)(=O)c1ccc(F)cc1F | 41 | 6.1 | 0.11 | 81 | 0.0037 | 1.08 | 1.67 | 0.23 | 18.8 | – | – | – | – | – |
| CNC(=O)c1cc(Oc2ccc(NC(=O)Nc3ccc(Cl)c(C(F)(F)F)c3)cc2)ccn1 [SORAFENIB] | – | – | – | – | – | – | – | – | – | – | 44 | – | – | – |
| COc1ncc(-c2ccc3nccc(C#CCN4CCCCC4)c3c2)cc1NS(=O)(=O)c1ccc(F)cc1F | 1.4 | 3 | 1.81 | 55 | 0.037 | 3.61 | 10.3 | 2.3 | – | – | – | – | – | – |
| CCOC(=O)N1CCN(CC#Cc2ccnc3ccc(-c4cnc(OC)c(NS(=O)(=O)c5ccc(F)cc5F)c4)cc23)CC1 | 30 | 20.7 | 0.11 | 82 | 0.0055 | 1.39 | 3.81 | 0.48 | 46.5 | 0.004 | – | 0.023 | 0.0099 | 0.019 |
| COc1ncc(-c2ccc3nccc(C#CCN(C)CCO)c3c2)cc1NS(=O)(=O)c1ccc(F)cc1F | 57 | 16 | 1.01 | 90 | 0.0039 | 1.15 | 2.8 | 0.08 | 28.4 | – | – | – | – | – |
| COc1ncc(-c2ccc3nccc(C#CCN(C)C)c3c2)cc1NS(=O)(=O)c1ccc(F)cc1 | 17 | 10 | 0.97 | 70 | 0.032 | 1.34 | 2.08 | 1.16 | – | – | – | – | – | – |
| CCN(CC)CC#Cc1ccnc2ccc(-c3cnc(OC)c(NS(=O)(=O)c4ccc(F)cc4F)c3)cc12 | 21 | 1.2 | 2.43 | 68 | 0.033 | 2.27 | 2.68 | 0.3 | – | – | – | – | – | – |
